From ChEMBL document CHEMBL4033798, “Discovery of Novel KRAS-PDEδ Inhibitors by Fragment-Based Drug Design” (J Med Chem, 2018) come the findings set out here.

pIC50: −log10 of the molar value.

The subject of assay [1] is CAPAN-1. Kind of assay: Antiproliferative activity against KRAS-dependent human Capan1 cells after 48 hrs by CCK8 assay. The following applies: CAPAN-1, 48 h. For orientation: Tetrazolium assays rely on reduction of a dye to a coloured formazan, in cell work by metabolically active cells.
For assay [2], the system named is CAPAN-1. Kind of assay: Induction of apoptosis in KRAS-dependent human Capan1 cells after 48 hrs by Annexin-V FITC/propidium iodide staining-based flow cytometry. The format is functional, cell-based. The method, boiled down: (§1)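 Capan-1 cells were exposed to compound for 48 h, with 0.1% DMSO as the vehicle control. The read-out is the percentage of apoptotic cells. Compounds were tested at 10, 25 or 50 μM.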
A general note: In flow cytometry, cells or beads pass a laser one at a time.

The test system of assay [3] is CAPAN-1. Kind of assay: Induction of apoptosis in KRAS-dependent human Capan1 cells at 10 uM incubated for 48 hrs by Annexin-V FITC/propidium iodide staining-based flow cytometry (reference value: 3.51%). Format: functional. The gist of the method:
as §1

In assay [4] the test system is CAPAN-1. Kind of assay: Induction of apoptosis in KRAS-dependent human Capan1 cells at 25 uM incubated for 48 hrs by Annexin-V FITC/propidium iodide staining-based flow cytometry (reference value: 3.51%). The format is functional. The gist of the method:
as §1

Assay [5] concerns CAPAN-1. Kind of assay: Induction of apoptosis in KRAS-dependent human Capan1 cells at 50 uM incubated for 48 hrs by Annexin-V FITC/propidium iodide staining-based flow cytometry (reference value: 3.51%). Format: functional. The gist of the method:
as §1

Broadly, the pIC50 is the IC50 on a negative log10 scale, so that one unit is a factor of ten. `O=C1c2cc(F)ccc2N(CC2CCC2)C(c2ccccc2F)N1C1CCN(CCCn2ccnc2-c2ccccc2)CC1` (stereo not drawn) showed a pIC50 with CAPAN-1 [1] of 4.94.
Same read-out and setting: under `CN1c2ccc(F)cc2C(=O)N(C2CCN(CCCn3ccnc3-c3ccccc3)CC2)C1c1ccccc1F` (stereo not drawn) stands 4.33; under `O=C1c2ccccc2NC(c2ccccn2)N1c1ccc(OCCn2ccnc2)cc1` (stereo not drawn), below 4.00; under `O=C1c2cc(F)ccc2N(CC2CCCCC2)C(c2ccccc2F)N1C1CCN(CCCn2ccnc2-c2ccccc2)CC1` (stereo not drawn), 4.26.
On the same count and under the same terms, as for `Cc1nccn1CCOc1ccc(N2C(=O)c3ccccc3NC2c2ccccc2F)cc1` (stereo not drawn), the figure is below 4.00.
Regarding `O=C1c2cc(F)ccc2NC(c2ccccc2F)N1CCOc1ccc(-c2nc3ccccc3n2Cc2ccncc2)cc1` (stereo not drawn), the pIC50 in the assay with CAPAN-1 [1] was below 4.00.
Compound `O=C1c2cc(F)ccc2N(CC2CC2)C(c2ccccc2F)N1C1CCN(CCCn2ccnc2-c2ccccc2)CC1` (stereo not drawn) showed a pIC50 in the assay with CAPAN-1 [1] of 5.06. Further, the Activity result with CAPAN-1 [2] is “Dose-dependent effect”; in the assay with CAPAN-1 [3], 17.95%; with CAPAN-1 [4], 36.4%.
In turn, `Cc1ccc2c(c1)C(=O)N(CCOc1ccc(-c3nc4ccccc4n3Cc3ccncc3)cc1)C(c1ccccc1F)N2` (stereo not drawn) showed a pIC50 in the assay with CAPAN-1 [1] below 4.00.
Same read-out and setting: as for `Cc1nccn1CCOc1ccc(N2C(=O)c3ccccc3NC2c2ccccn2)cc1` (stereo not drawn), the figure is below 4.00; as for `O=C1c2cc(F)ccc2N(CC2CCCC2)C(c2ccccc2F)N1C1CCN(CCCn2ccnc2-c2ccccc2)CC1` (stereo not drawn), 4.91.
With `O=C1c2cc(Cl)ccc2NC(c2ccccc2F)N1CCOc1ccc(-c2nc3ccccc3n2Cc2ccncc2)cc1` (stereo not drawn), the pIC50 with CAPAN-1 [1] was below 4.00.
On the same count and under the same terms, as for `Cc1nc2ccccc2n1CCOc1ccc(N2C(=O)c3ccccc3NC2c2ccccc2F)cc1` (stereo not drawn), the figure is below 4.00; as for `O=C1c2ccccc2NC(c2ccccc2F)N1c1ccc(OCCn2ccnc2-c2ccccc2)cc1` (stereo not drawn), below 4.00; as for `COc1ccc2c(c1)NC(c1ccccc1F)N(C1CCN(CCCn3ccnc3-c3ccccc3)CC1)C2=O` (stereo not drawn), 4.09.
Still for that read-out and setting: under `O=C1c2cc(F)ccc2NC(c2ccccc2F)N1C1CCN(CCCn2ccnc2-c2ccccc2)CC1` (stereo not drawn) stands 4.48.
On to `O=C1c2ccccc2NC(c2ccccc2F)N1C1CCN(CCCn2ccnc2-c2ccccc2)CC1` (stereo not drawn), for which the pIC50 in the assay on CAPAN-1 [1] was 4.47.
Still for that read-out and setting: as for `O=C1c2ccccc2NC(c2ccccc2F)N1CCOc1ccc(-c2nc3ccccc3n2Cc2ccncc2)cc1` (stereo not drawn), the figure is below 4.00; as for `O=C1c2ccccc2NC(c2ccccc2F)N1c1ccc(OCCn2ccnc2)cc1` (stereo not drawn), below 4.00; as for `O=C1c2ccc(F)cc2NC(c2ccccc2F)N1C1CCN(CCCn2ccnc2-c2ccccc2)CC1` (stereo not drawn), 4.46.
On the same count and under the same terms, as for `O=C1c2ccc(Cl)cc2NC(c2ccccc2F)N1CCOc1ccc(-c2nc3ccccc3n2Cc2ccncc2)cc1` (stereo not drawn), the figure is below 4.00.
Take `O=C1c2ccccc2NC(c2ccccc2F)N1c1ccc(OCCn2c(-c3ccccc3)nc3ccccc32)cc1` (stereo not drawn): the pIC50 in the assay with CAPAN-1 [1] was below 4.00.
Compound `COc1ccc2c(c1)C(=O)N(C1CCN(CCCn3ccnc3-c3ccccc3)CC1)C(c1ccccc1F)N2` (stereo not drawn) gave a pIC50 in the assay on CAPAN-1 [1] of 4.13.
On the same count and under the same terms, as for `O=C1c2ccccc2NC(c2ccccn2)N1c1ccc(OCCn2c(-c3ccccc3)nc3ccccc32)cc1` (stereo not drawn), the figure is below 4.00; as for `O=C1c2ccccc2NC(c2ccccn2)N1c1ccc(OCCn2ccnc2-c2ccccc2)cc1` (stereo not drawn), 4.28; as for `Cc1ccc2c(c1)C(=O)N(C1CCN(CCCn3ccnc3-c3ccccc3)CC1)C(c1ccccc1F)N2` (stereo not drawn), 4.38.
The same measure, in the same setting: as for `COc1ccc2c(c1)NC(c1ccccc1F)N(CCOc1ccc(-c3nc4ccccc4n3Cc3ccncc3)cc1)C2=O` (stereo not drawn), the figure is below 4.00.
In the assay on CAPAN-1 [1], `O=C1c2ccc(F)cc2NC(c2ccccc2F)N1CCOc1ccc(-c2nc3ccccc3n2Cc2ccncc2)cc1` (stereo not drawn) gave a pIC50 below 4.00.
Compound `Cc1ccc2c(c1)NC(c1ccccc1F)N(C1CCN(CCCn3ccnc3-c3ccccc3)CC1)C2=O` (stereo not drawn) gave a pIC50 with CAPAN-1 [1] of 4.11.
`Cc1ccc(-n2nc3c(=O)n(CCCC(=O)NCC(C)c4ccccc4)nc(C)c3c2C)cc1` (stereo not drawn): the pIC50 in the assay with CAPAN-1 [1] is 4.32. This compound also yielded an Activity in the assay on CAPAN-1 [5] of 20.5%.
